The list is not random: actives were taken first. Their share in the collection is about 3.5%.
MrgX1 antagonist – antagonists of human MrgX1 receptor; MRGX1-HEK293 calcium flux, Fluo-4, BAM8-22 antagonism; stronger effect = lower value; 310,000 compounds, 1.3% hits; B-score at 10 µM;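 active = calcium-response B-score plate-corrected more than 3 library SD below zero, starting fluorescence within 5 deviations, no agonist response on first addition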;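 also: peak minus trough fluorescence over baseline after final BAM8-22 challenge near maximal dose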
Target sequence (Q96LB2 whole entry, looked up): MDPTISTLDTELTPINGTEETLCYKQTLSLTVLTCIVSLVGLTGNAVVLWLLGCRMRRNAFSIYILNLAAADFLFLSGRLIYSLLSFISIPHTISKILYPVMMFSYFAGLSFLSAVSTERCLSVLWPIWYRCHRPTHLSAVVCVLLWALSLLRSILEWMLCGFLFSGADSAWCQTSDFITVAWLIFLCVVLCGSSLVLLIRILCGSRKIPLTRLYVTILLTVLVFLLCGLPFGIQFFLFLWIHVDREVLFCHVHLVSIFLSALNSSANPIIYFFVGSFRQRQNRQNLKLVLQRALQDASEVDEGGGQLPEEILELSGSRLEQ
MrgX1 allo act – human MrgX1 positive allosteric modulation, primary screen. Q96LB2. MrgX1-HEK293, Fluo-4 calcium flux, FDSS; stronger effect = higher value. B-score at 10 µM. 310,000 compounds, 0.63% hits;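 active = plate-corrected calcium response at least 3 library SD above typical, normal starting fluorescence, not activating the receptor alone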;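 also: compound read alongside a low EC10 to EC30 dose of BAM8-22 agonist; peak minus trough fluorescence over baseline measured at the second addition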
MrgX1 ag – activates human MrgX1 receptor signaling | Q96LB2 | MrgX1-HEK293 cells, Fluo-4 calcium fluorescence, agonist mode; stronger effect = higher value | B-score at 10 µM | AID 588627 | 310,000 compounds, 0.44% hits;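 active = calcium response B-score plate-corrected fluorescence ratio at least 3 library SD, with starting fluorescence B-score inside 5 SD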
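System – MrgX1-expressing HEK293 cells · Incubation – cells plated overnight, dye loaded 0.5 h 37 °C, 0.5 h room temperature · Technique – kinetic Fluo-4 NW fluorescence of intracellular calcium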
RGS4 act – potentiators or activators of RGS4. 310,000 compounds, 0.92% hits. AID 463111. B-score at 10 µM. HEK293 M3R/inducible RGS4, carbachol calcium flux Fluo4; stronger effect = lower value;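 active = B-score of the integrated calcium signal more than 4 SD below the library mean, with starting fluorescence not abnormally high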;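 also: negative B-score means reduced calcium response which marks RGS4 activation or potentiation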
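Detection: kinetic calcium fluorescence imaging with Fluo4-AM dye, 2 µM / Material: HEK293 cells with stable M3R and inducible RGS4 / Schedule: recording 10 s baseline at 1 Hz, 100 s post-agonist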
RGS4 block – human RGS4 inhibition; HEK293 M3R/RGS4 inducible, Fluo-4 calcium flux; stronger effect = higher value; triggered by carbachol at its EC20; B-score at 10 µM; 310,000 compounds, 0.45% hits; P49798;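 active = B-score, a plate-corrected calcium signal, over three deviations above library mean, with baseline fluorescence within five deviations of library mean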;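 also: RGS4 expression induced by doxycycline in cells with stable M3 receptor; B-score is computed from the integrated fluorescence ratio over baseline after carbachol; higher B-score means a larger calcium signal and so more RGS4 inhibition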
Target sequence (P49798 whole entry, looked up): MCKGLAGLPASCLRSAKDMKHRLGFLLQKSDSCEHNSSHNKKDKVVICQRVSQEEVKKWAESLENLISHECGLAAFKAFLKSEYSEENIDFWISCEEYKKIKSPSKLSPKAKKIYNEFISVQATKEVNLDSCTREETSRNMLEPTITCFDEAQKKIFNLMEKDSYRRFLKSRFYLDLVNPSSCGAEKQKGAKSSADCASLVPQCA
The depositor's hits bear a star; i = inactive; . = no result given.

SMILES | MrgX1 antagonist | MrgX1 allo act | MrgX1 ag | RGS4 act | RGS4 block
O=[N+]([O-])c1cccc(S(=O)(=O)Nc2ccc(-c3ccc(N4CCCC4)nn3)cc2)c1 | i | i | i | i | i
CC(Oc1ccc(Br)cc1)C(=O)NC1CCN(Cc2ccccc2)CC1 (stereo unspecified) | i | i | i | -7.6* | i
COc1ccc(C(=O)N2CCOC2CNC(=O)C(=O)NCCc2ccccc2OC)cc1 (stereo unspecified) | i | i | i | i | i
CCOc1ccccc1NS(=O)(=O)c1ccc2c(c1)n(C)c(=O)c(=O)n2C | i | i | i | i | i
OC(COc1ccc(C2C=CCC2)cc1)CN1CCCCC1 (stereo unspecified) | i | i | i | -7* | i
Cc1ccc2c(c1)N(CC(=O)N1CCCCC1)C(=O)C(C)O2 (stereo unspecified) | i | i | i | i | i
Cc1noc(/C=C/N(C)C)c1S(=O)(=O)N1CCCC(C(=O)Nc2ccccc2F)C1 (stereo unspecified) | i | i | i | i | i
CC1(C)CC(=O)c2sc(NS(=O)(=O)c3ccc(Cl)cc3)nc2C1 | i | i | i | i | i
CCSc1nnc(NC(=O)COc2ccccc2[N+](=O)[O-])s1 | i | 8.6* | i | i | i
CNC(=O)c1cc2cc(OC)ccc2n1CCN(Cc1ccccc1)Cc1ccccc1 | -7.8* | i | i | i | i
Cc1cc(-c2csc(NC(=O)c3ccc(=O)[nH]c3)n2)c(C)n1Cc1ccccc1 | i | i | i | i | i
COc1cc(/C=C2/C(=N)N3N=C(C)SC3=NC2=O)ccc1OS(=O)(=O)c1ccc(C)cc1 | i | i | i | i | i
COc1ccc(S(=O)(=O)O/N=C2\CCCc3ccccc32)cc1 | -4.7* | i | i | i | i
Cn1c(N)c(C(=O)Nc2cccc(Cl)c2)c(=O)n(C)c1=O | i | i | i | i | i
C[N+]1(CCOC(=O)C2(c3ccccc3)CCCC2)CCCCC1 | i | i | i | -7.5* | i
NC(=O)CC1C(=O)N(c2ccccc2)C(=S)N1NC(=O)c1ccccc1 (stereo unspecified) | i | i | i | i | i
O=C(NNC(=O)c1ccc(SCC2CCCO2)c([N+](=O)[O-])c1)c1ccc(Cl)c([N+](=O)[O-])c1 (stereo unspecified) | i | i | i | i | i
S=C(NCc1ccc(Cl)cc1)NCc1ccco1 | i | i | i | i | i
NN1C(=O)/C(=C2/Sc3ccccc3N2CCCS(=O)(=O)O)SC1=S | i | i | i | i | i
CC(=O)n1cc(N(C(=O)CCl)c2ccc(C)cc2)c2ccccc21 | i | i | i | -7.2* | i
COc1cc(/C=C2/CC/C(=C/c3ccc(O)c(OC)c3)C2=O)ccc1O | i | i | 58* | i | i
CC(C)N1C[C@@]23C=C[C@@H](O2)C(C(=O)OCc2ccccc2)[C@H]3C1=O (stereo partly specified) | i | i | i | i | i
COc1ccc(C(=O)NNC(=S)NC(=O)c2cccnc2)cc1 | i | i | i | i | i
CCC(C)NC(=O)Cn1c(=O)sc2ccccc21 (stereo unspecified) | i | i | i | i | i
CC(=O)Nc1ccc(C(=O)N/N=C/c2ccccc2OC(=O)c2ccc(Cl)cc2)cc1 | i | i | i | -7.3* | i
SMILES | MrgX1 antagonist | MrgX1 allo act | MrgX1 ag | RGS4 act | RGS4 block
CC1C(=NO)C(C)C(c2ccc(N(C)C)cc2)NC1c1ccc(N(C)C)cc1 (stereo unspecified) | i | 14* | i | i | i
CC[C@@]1(c2ccccc2)C(=O)N(C(=O)OC)N1C(=O)OC | -8.6* | i | i | i | i
Clc1ccc(SCc2cc(Cl)nc(-c3ccccc3)n2)cc1 | i | i | i | -7* | i
CCOc1ccc(C(=O)C(CCC(CN(C)C)C(=O)c2ccc(OCC)cc2)CN(C)C)cc1 (stereo unspecified) | . | . | . | -8* | i
CCN(CC)CCN1C(=O)c2oc3ccccc3c(=O)c2C1c1ccccc1 (stereo unspecified) | -6* | i | i | i | i
N=c1n(Cc2ccccc2)c2ccccc2n1CC(O)COc1ccc(Cl)cc1Cl (stereo unspecified) | . | . | . | -9* | i
CCCOC(=O)c1ccc(Oc2coc3c(CN(CC)CC)c(O)ccc3c2=O)cc1 | i | i | i | -8.6* | i
CN(C)C=Nc1nonc1-c1ccccc1 | i | i | i | i | i
Cc1cc(/C=N\NC(=O)CC(=O)NC2CCCCC2)c(C)n1-c1ccc(Cl)c(Cl)c1 | i | i | i | i | i
CCOc1ccccc1NC(=O)C(Sc1ccccc1)c1ccccc1 (stereo unspecified) | -5* | i | i | -7.3* | i
Cc1cccc(NC(=O)C2C3C=CC(O3)C2C(=O)O)c1C (stereo unspecified) | i | i | i | i | i
CCCCCCCCC/C(=N\O)c1ccccn1 | i | i | i | -10* | i
CN(NC(=O)c1ccc(Cl)cc1Cl)C1=NS(=O)(=O)c2ccccc21 | -6.3* | i | i | i | i
O=C(O)CCCC(=O)NNC(=O)c1cccc(Br)c1 | i | i | i | i | i
CCN1/C(=C/C=C/c2sc3ccccc3[n+]2CC)Sc2ccccc21 | -4.6* | i | i | -7* | i
Cc1ccc(C2C(C#N)=C(N)SC(N)=C2C#N)o1 | -7.3* | i | i | i | i
Cc1cc(C)cc(NC(=O)Nc2ccc3c(c2)N(C)C(=O)CS3)c1 | i | i | i | i | i
O=[N+]([O-])c1ccc(Cl)c(C[n+]2cccc3ccccc32)c1 | i | i | i | i | i

From PubChem
